# The source made the active and inactive calls. The rule behind the calls is not given here.
# Legend:
# [1] = tested on: MCF7; experiment: Reduction in peIF4E protein expression in human MCF7 cells at 0.63 uM to 20 uM after 24 hrs by SDS-PAGE and Western blotting method; assay type: functional, cell-based
# Method in brief: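 MCF-7, MDA-MB-231 and MDA-MB-468 cells, kept in RPMI 1640 with 10% FBS, were exposed for 24 h to a range of concentrations, with DMSO vehicle controls. Equal protein from lysates was separated by SDS–PAGE and probed for Mnk1, Mnk2, peIF4E, eIF4E and cPARP. GAPDH reprobing served as loading control.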
# [2] = tested on: MDA-MB-231; experiment: Antitumor activity against human MDA-MB-231 cells xenografted in SCID mouse assessed as inhibition of tumor growth at 20 mg/kg, ip dosed once daily for 5 days per week for 28 days; assay type: functional; conditions: MDA-MB-231, ip, in the assay text read “athymic nude mouse” for “SCID mouse”, route intraperitoneal, read-out: TGI
# Method in brief: (§1)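 Athymic nude female mice with subcutaneous MDA-MB-231 tumors (10 × 10⁶ cells; ~100 mm³ at randomization, n = 6/group) dosed ip once daily, 5 days/week for 28 days, in 40% β-cyclodextrin/ddH₂O; vehicle controls. %T/C computed as median tumor volume treated vs control at day 28 × 100. Body weight monitored.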
# [3] = tested on: PC-3; experiment: Inhibition of cell migration of human PC3 cells at 5 uM after 24 hrs by wound healing assay; assay type: functional, cell-based
# Method in brief: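 Cells (5 × 10⁵ per well) grown to confluence, monolayer scratched at time zero, then exposed to 5 μM for 24 h; initial and final wounds photographed at 100×.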
# [4] = biological target: T1, Androgen receptor (Homo sapiens) (UniProt P10275); conditions: LNCaP, at 10 µM
# T1 sequence (whole entry): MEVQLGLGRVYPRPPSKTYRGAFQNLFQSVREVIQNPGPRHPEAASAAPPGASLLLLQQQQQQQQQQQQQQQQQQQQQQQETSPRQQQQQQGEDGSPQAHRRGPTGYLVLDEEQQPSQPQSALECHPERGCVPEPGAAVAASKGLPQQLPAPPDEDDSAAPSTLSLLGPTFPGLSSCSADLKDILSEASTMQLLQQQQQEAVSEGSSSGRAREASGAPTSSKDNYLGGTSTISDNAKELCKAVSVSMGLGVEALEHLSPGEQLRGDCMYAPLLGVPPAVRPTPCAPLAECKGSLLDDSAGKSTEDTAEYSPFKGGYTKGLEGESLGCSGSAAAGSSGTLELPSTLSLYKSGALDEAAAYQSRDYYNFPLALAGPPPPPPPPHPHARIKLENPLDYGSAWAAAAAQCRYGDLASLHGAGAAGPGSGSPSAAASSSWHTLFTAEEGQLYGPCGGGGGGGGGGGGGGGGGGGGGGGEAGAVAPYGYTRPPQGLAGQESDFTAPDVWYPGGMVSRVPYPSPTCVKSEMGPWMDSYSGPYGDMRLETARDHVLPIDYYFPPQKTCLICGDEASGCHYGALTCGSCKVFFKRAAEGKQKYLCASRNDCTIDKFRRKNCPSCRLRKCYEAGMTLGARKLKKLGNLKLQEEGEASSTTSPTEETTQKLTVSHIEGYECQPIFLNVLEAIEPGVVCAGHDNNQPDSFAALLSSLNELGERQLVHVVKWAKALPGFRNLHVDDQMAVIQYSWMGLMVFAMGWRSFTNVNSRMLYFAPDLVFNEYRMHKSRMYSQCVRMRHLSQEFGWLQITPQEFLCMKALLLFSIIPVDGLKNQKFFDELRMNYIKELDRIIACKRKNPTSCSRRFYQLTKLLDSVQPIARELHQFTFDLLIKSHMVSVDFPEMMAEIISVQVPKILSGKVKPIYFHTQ
# [5] = tested on: MCF7; experiment: Reduction in Mnk2 protein expression in human MCF7 cells at 0.63 uM to 20 uM after 24 hrs by SDS-PAGE and Western blotting method; assay type: functional, cell-based
# Method in brief: (§2)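 Breast cancer cells in RPMI 1640 with 10% FBS treated 24 h at indicated concentrations, DMSO vehicle control; equal protein loaded on SDS–PAGE and immunoblotted for Mnk1, Mnk2, peIF4E, eIF4E and cleaved PARP; blots reprobed for GAPDH as loading control.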
# [6] = tested on: MDA-MB-231; experiment: Reduction in Mnk1 protein expression in human MDA-MB-231 cells at 0.63 uM to 20 uM after 24 hrs by SDS-PAGE and Western blotting method; assay type: functional, cell-based; method in brief: as §2
# [7] = tested on: LNCaP; experiment: Growth inhibition of human LNCAP cells by MTT assay; assay type: functional
# Method in brief: (§3)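 Cells grown in RPMI 1640 with 10% FBS, plated at 2500 cells/well, treated across a dose range; growth read by MTT. GI50 taken from dose–response curves by nonlinear regression, at least three independent experiments.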
# [8] = tested on: MDA-MB-231; experiment: Antitumor activity against human MDA-MB-231 cells xenografted in SCID mouse assessed as tumor growth at 20 mg/kg, ip dosed once daily for 5 days per week for 28 days; assay type: functional; conditions: route intraperitoneal, in the assay text read “athymic nude mouse” for “SCID mouse”; method in brief: as §1
# [9] = tested on: MDA-MB-231; experiment: Reduction in Mnk2 protein expression in human MDA-MB-231 cells at 0.63 uM to 20 uM after 24 hrs by SDS-PAGE and Western blotting method; assay type: functional, cell-based; method in brief: as §2
# [10] = tested on: MDA-MB-231; experiment: Growth inhibition of human MDA-MB-231 cells by MTT assay; assay type: functional; method in brief: as §3
# [11] = tested on: MCF7; experiment: Reduction in Mnk1 protein expression in human MCF7 cells at 0.63 uM to 20 uM after 24 hrs by SDS-PAGE and Western blotting method; assay type: functional, cell-based; method in brief: as §2
# [12] = tested on: LNCaP; experiment: Induction of apoptosis in human LNCAP cells assessed as reduction in cyclin D1 levels at 0.6 uM to 20 uM after 24 hrs by SDS-PAGE and Western blotting method; assay type: functional, cell-based
# Method in brief: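 LNCaP cells (RPMI 1640, 10% FBS) exposed 24 h to 0.6–20 μM, DMSO vehicle control; equal protein on SDS–PAGE, immunoblotted for fAR, Mnk1/2, peIF4E, cyclin D1 and cleaved PARP; β-actin reprobe for loading.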
# [13] = tested on: MDA-MB-231; experiment: Induction of apoptosis in human MDA-MB-231 cells assessed as increase in c-PARP formation at 0.63 uM to 20 uM after 24 hrs by SDS-PAGE and Western blotting method; assay type: functional, cell-based; method in brief: as §2
# [14] = tested on: MDA-MB-231; experiment: Antitumor activity against human MDA-MB-231 cells xenografted in nude mouse assessed as reduction in Bcl2 protein expression at 20 mg/kg, ip dosed once daily for 5 days per week for 28 days by SDS-PAGE and Western blotting method
# [15] = tested on: MCF7; experiment: Effect on total eIF4E protein expression in human MCF7 cells at 0.63 uM to 20 uM after 24 hrs by SDS-PAGE and Western blotting method; assay type: functional, cell-based; method in brief: as §2
# [16] = tested on: LNCaP; experiment: Reduction in fAR protein expression in human LNCAP cells at 0.6 uM to 20 uM after 24 hrs by SDS-PAGE and Western blotting method; assay type: functional, cell-based
# Method in brief: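 LNCaP cells were treated for 24 h across 0.6–20 μM, with vehicle (DMSO) controls. Equal protein from lysates was run on SDS–PAGE and immunoblotted for fAR, Mnk1/2, peIF4E, cyclin D1 and cleaved PARP. Blots were reprobed for β-actin as loading control.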
inhibition [4],GI50 [7],GI50 [10],SMILES,inhibition [1],inhibition in vivo at 20 mg/kg [2],inhibition [3],inhibition [5],inhibition [6],T/C [8],inhibition [9],inhibition [11],Activity [12],Activity [13],Activity [14],Activity [15],inhibition [16]
Active,2690 nM,8.51 µM,CC1=C(/C=C/C(C)=C/C=C/C(C)=C\C(=O)Nc2cccc(F)c2)C(C)(C)CCC1n1ccnc1 (configuration not stated),Dose-dependent effect,85.4%,Active,Dose-dependent effect,Dose-dependent effect,14.6%,Dose-dependent effect,Dose-dependent effect,Active,Dose-dependent effect,Active,inactive,Dose-dependent effect
Active,1690 nM,2.23 µM,CC1=C(/C=C/C(C)=C/C=C/C(C)=C\C(=O)NCc2ccc(O)cc2)C(C)(C)CCC1n1ccnc1 (configuration not stated),Dose-dependent effect,85.4%,Active,Dose-dependent effect,Dose-dependent effect,14.6%,Dose-dependent effect,Dose-dependent effect,Active,Dose-dependent effect,Active,inactive,Dose-dependent effect

# — ChEMBL document CHEMBL3414559, “Novel C-4 heteroaryl 13-cis-retinamide Mnk/AR degrading agents inhibit cell proliferation and migration and induce apoptosis in human breast and prostate cancer cells and suppress growth of MDA-MB-231 human breast and CWR22Rv1 human prostate tumor xenografts in mice” (J Med Chem, 2015)
